Source: ChEMBL document CHEMBL4406820, “Novel reverse thia-analogs of fosmidomycin: Synthesis and antiplasmodial activity” (Eur J Med Chem, 2019)
The source made the active and inactive calls. The rule behind the calls is not given here.

Legend:
[1] = biological target: T1, 1-deoxy-D-xylulose 5-phosphate reductoisomerase, apicoplastic (Plasmodium falciparum (isolate 3D7)) (UniProt Q8IKG4); test: Inhibition of recombinant Plasmodium falciparum IspC expressed in Escherichia coli using 1-deoxy-D-xylulose 5-phosphate as substrate preincubated for 7 days followed by substrate addition in presence of Tris HCL at pH 7.6 by photometric assay
T1 sequence (whole entry): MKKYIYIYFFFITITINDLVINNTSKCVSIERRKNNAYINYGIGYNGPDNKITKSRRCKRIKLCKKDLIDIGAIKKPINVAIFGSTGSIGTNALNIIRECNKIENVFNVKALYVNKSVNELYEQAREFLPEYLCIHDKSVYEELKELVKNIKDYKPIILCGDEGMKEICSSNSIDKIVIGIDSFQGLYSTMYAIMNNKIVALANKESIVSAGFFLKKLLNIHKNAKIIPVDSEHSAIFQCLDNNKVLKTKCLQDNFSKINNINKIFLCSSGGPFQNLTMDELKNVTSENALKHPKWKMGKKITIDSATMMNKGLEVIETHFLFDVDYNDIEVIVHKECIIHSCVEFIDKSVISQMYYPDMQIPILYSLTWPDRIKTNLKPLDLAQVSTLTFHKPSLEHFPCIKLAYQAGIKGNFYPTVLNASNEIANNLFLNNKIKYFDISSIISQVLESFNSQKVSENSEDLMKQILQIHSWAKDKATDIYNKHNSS

[2] = biological target: T1, 1-deoxy-D-xylulose 5-phosphate reductoisomerase, apicoplastic (Plasmodium falciparum (isolate 3D7)); test: Inhibition of recombinant Plasmodium falciparum IspC expressed in Escherichia coli using 1-deoxy-D-xylulose 5-phosphate as substrate preincubated for 2 days followed by substrate addition in presence of Tris HCL at pH 7.6 by photometric assay
Method in brief: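 Racemate or single enantiomer (0.6–0.7 mM) held in 100 mM Tris-HCl pH 7.6 with 0.02% NaN3 at 22–23 °C. Aliquots taken at 0, 24 and 48 h and frozen at −80 °C. All aliquots then assayed in parallel for IC50 against P. falciparum IspC: 340 nm NADPH read-out with 0.5 mM DXP.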

Plasmodium falciparum [3] = test: Antimalarial activity against asexual blood stages of Plasmodium falciparum 3D7 infected in human erythrocytes incubated for 3 days by ELISA; type: functional, organism-based; conditions: 3D7, 72 h
Method in brief: (§1)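 Asexual blood-stage P. falciparum cultured in human erythrocytes; growth measured by HRP2 double-site sandwich ELISA. IC50 values are the mean of two independent double determinations.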

Plasmodium falciparum [4] = test: Antimalarial activity against asexual blood stages of Plasmodium falciparum Dd2 infected in human erythrocytes incubated for 3 days by ELISA; type: functional, organism-based; conditions: Dd2, 72 h; method in brief: as §1
Klebsiella pneumoniae [5] = test: Antimicrobial activity against Klebsiella pneumoniae ATCC 13883 incubated for 18 hrs by microbroth dilution assay; type: functional; conditions: ATCC 13883, 18 h
HeLa = test: Cytotoxicity against human HeLa cells assessed as reduction in cell viability incubated for 24 hrs by neutral red assay; type: cell-based
Method in brief: (§2)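 Cytotoxicity on HeLa monolayers quantified spectrophotometrically, given as the mean of two independent double determinations. SI is HeLa IC50 divided by the P. falciparum 3D7 IC50.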

Pseudomonas aeruginosa = test: Antimicrobial activity against Pseudomonas aeruginosa ATCC 27853 incubated for 18 hrs by microbroth dilution assay; type: functional; conditions: ATCC 27853, 18 h
[6] = Apparent permeability in human Caco2 cells by LC-MS/MS analysis; type: ADME, cell-based; conditions: Caco-2
Method in brief: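 Compound applied to a polarized Caco2 monolayer. Concentrations measured over time by LC-MS/MS in donor medium, acceptor medium and cells; Papp calculated. Atenolol served as a reference compound.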

Escherichia coli [7] = test: Antimicrobial activity against Escherichia coli ATCC 25922 incubated for 18 hrs by microbroth dilution assay; type: functional; conditions: ATCC 25922, 18 h
[8] = Stability of compound in pH 7.6 PBS buffer assessed as parent compound remaining incubated for 72 by HPLC analysis; type: physicochemical
Method in brief: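 Compound dissolved at 1 mg/mL in phosphate buffer pH 7.6 (Ph. Eur.) and shaken at room temperature for 72 h. Samples at 0, 1, 3, 6, 24 and 72 h (n = 3) run by C18 reversed-phase HPLC with an acetonitrile/water gradient containing 0.1% TFA. Decomposition taken from the loss of peak area at 254 nm.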

[9] = tested on: Mycobacterium tuberculosis; test: Antimycobacterial activity against Mycobacterium tuberculosis H37Rv incubated for 5 days by resazurin dye based assay; type: functional; conditions: 120 h
Acinetobacter baumannii [10] = test: Antimicrobial activity against Acinetobacter baumannii ATCC BAA747 incubated for 18 hrs by microbroth dilution assay; type: functional; conditions: ATCC BAA747, 18 h
[11] = Selectivity index, ratio of IC50 for human HeLa cells to IC50 for Plasmodium falciparum 3D7; type: toxicity; conditions: read-out: Ratio IC50; method in brief: as §2
Escherichia coli [12] = test: Antimicrobial activity against Escherichia coli ATCC BAA 2469 incubated for 18 hrs by microbroth dilution assay; type: functional; conditions: ATCC BAA 2469, 18 h
Acinetobacter baumannii [13] = test: Antimicrobial activity against Acinetobacter baumannii ATCC BAA 1605 incubated for 18 hrs by microbroth dilution assay; type: functional; conditions: ATCC BAA 1605, 18 h
Klebsiella pneumoniae [14] = test: Antimicrobial activity against Klebsiella pneumoniae ATCC 700603 incubated for 18 hrs by microbroth dilution assay; type: functional; conditions: ATCC 700603, 18 h

SMILES: CN(O)C(=O)CS[C@@H](c1ccccc1)P(=O)(O)O
- inhibition [1]: Active
- inhibition [2]: Active
- IC50 (Plasmodium falciparum [3]): 0.087 µM
- IC50 (Plasmodium falciparum [4]): 0.14 µM

SMILES: CN(O)C(=O)CS[C@H](c1ccccc1)P(=O)(O)O
- inhibition [1]: Active
- inhibition [2]: Active
- IC50 (Plasmodium falciparum [3]): > 130 µM
- IC50 (Plasmodium falciparum [4]): > 130 µM

SMILES: CN(O)C(=O)CSC(c1ccccc1)P(=O)(O)O (racemic)
- MIC (Klebsiella pneumoniae [5]): > 100 µM
- IC50 (HeLa): > 1000 µM
- MIC (Pseudomonas aeruginosa): > 100 µM
- Papp [6]: 0.14 ×10⁻⁶ cm/s
- MIC (Escherichia coli [7]): > 100 µM
- IC50 (Plasmodium falciparum [3]): 0.19 µM
- Stability [8]: > 95%
- MIC [9]: > 100 µM
- MIC (Acinetobacter baumannii [10]): > 100 µM
- selectivity ratio [11]: > 37000
- MIC (Escherichia coli [12]): > 100 µM
- MIC (Acinetobacter baumannii [13]): > 100 µM
- IC50 (Plasmodium falciparum [4]): 0.26 µM
- MIC (Klebsiella pneumoniae [14]): > 100 µM
